In ChEMBL document CHEMBL1649314, “Experimental murine scedosporiosis: histopathology and azole treatment” (2010):
Active and inactive are the calls of the source. The calls are words filed in the database; no cut-off is given here.

What was measured:
Type in all cases: functional, organism-based
[1] = test system: Scedosporium boydii; assay: Antifungal activity against Scedosporium boydii FMR 6694 infected in immunosuppressed OF1 mouse assessed as reduction in kidney fungal burden at 20 mg/kg, po BID administered 24 hrs postinfection for 10 days measured after 20 days; set-up: dose 20 mg/kg
[2] = test system: Scedosporium apiospermum; assay: Antifungal activity against Scedosporium apiospermum IHEM 14464 infected in immunosuppressed OF1 mouse assessed as prolonged survival of mouse at 20 mg/kg, po BID administered 24 hrs postinfection for 10 days measured after 20 days; set-up: dose 20 mg/kg
How it was run: (§1)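 Male OF1 mice, groups of 10, immunosuppressed 1 day before infection with cyclophosphamide 200 mg/kg i.p. plus 5-fluorouracil 150 mg/kg i.v. Infected i.v. via tail vein with 1 × 10^4 CFU in 0.2 ml saline. Oral treatment began 24 h post-challenge for 10 days. Mice checked daily for 20 days. Survival by Kaplan-Meier, compared by log rank test.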

[3] = test system: Scedosporium aurantiacum; assay: Antifungal activity against Scedosporium aurantiacum CBS 116910 infected in immunosuppressed OF1 mouse assessed as reduction in kidney fungal burden at 20 mg/kg, po BID administered 24 hrs postinfection for 10 days measured after 20 days; set-up: dose 20 mg/kg
[4] = test system: Scedosporium apiospermum; assay: Antifungal activity against Scedosporium apiospermum CBS 117407 infected in immunosuppressed OF1 mouse assessed as prolonged survival of mouse at 10 mg/kg, po BID administered 24 hrs postinfection for 10 days measured after 20 days; set-up: dose 10 mg/kg; how it was run: as §1
[5] = test system: Scedosporium aurantiacum; assay: Antifungal activity against Scedosporium aurantiacum CBS 116910 infected in immunosuppressed OF1 mouse assessed as reduction in brain fungal burden at 40 mg/kg, po BID administered 24 hrs postinfection for 10 days measured after 20 days; set-up: dose 40 mg/kg
[6] = test system: Scedosporium aurantiacum; assay: Antifungal activity against Scedosporium aurantiacum CBS 116910 infected in immunosuppressed OF1 mouse assessed as reduction in kidney fungal burden at 10 mg/kg, po BID administered 24 hrs postinfection for 10 days measured after 20 days; set-up: dose 10 mg/kg
[7] = test system: Scedosporium boydii; assay: Antifungal activity against Scedosporium boydii FMR 8627 infected in immunosuppressed OF1 mouse assessed as prolonged survival of mouse at 20 mg/kg, po BID administered 24 hrs postinfection for 10 days measured after 20 days; set-up: dose 20 mg/kg
How it was run: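 Male OF1 mice were immunosuppressed 1 day before infection with cyclophosphamide 200 mg/kg i.p. plus 5-fluorouracil 150 mg/kg i.v. They were infected i.v. via a lateral tail vein with 1 × 10^4 CFU/mouse in 0.2 ml saline. Oral dosing was 10 or 20 mg/kg twice daily, or 20 or 40 mg/kg once daily (those mice and controls drank grapefruit juice from day −3). Dosing ran 24 h post-challenge for 10 days; 10 mice/group; observed daily to day 20; Kaplan-Meier with log rank test.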

[8] = Antifungal activity against Scedosporium aurantiacum CBS 116910 infected in immunosuppressed OF1 mouse assessed as prolonged survival of mouse at 10 mg/kg, po BID administered 24 hrs postinfection for 10 days measured after 20 days; set-up: dose 10 mg/kg; how it was run: as §1
[9] = test system: Scedosporium aurantiacum; assay: Antifungal activity against Scedosporium aurantiacum IHEM 15458 infected in immunosuppressed OF1 mouse assessed as reduction in kidney fungal burden at 20 mg/kg, po BID administered 24 hrs postinfection for 10 days measured after 20 days; set-up: dose 20 mg/kg
[10] = test system: Scedosporium boydii; assay: Antifungal activity against Scedosporium boydii FMR 6694 infected in immunosuppressed OF1 mouse assessed as reduction in brain fungal burden at 20 mg/kg, po BID administered 24 hrs postinfection for 10 days measured after 20 days; set-up: dose 20 mg/kg
[11] = Antifungal activity against Scedosporium aurantiacum CBS 116910 infected in immunosuppressed OF1 mouse assessed as prolonged survival of mouse at 20 mg/kg, po BID administered 24 hrs postinfection for 10 days measured after 20 days; set-up: dose 20 mg/kg; how it was run: as §1
[12] = test system: Scedosporium apiospermum; assay: Antifungal activity against Scedosporium apiospermum CBS 117407 infected in immunosuppressed OF1 mouse assessed as reduction in brain fungal burden at 40 mg/kg, po BID administered 24 hrs postinfection for 10 days measured after 20 days; set-up: dose 40 mg/kg
[13] = test system: Scedosporium apiospermum; assay: Antifungal activity against Scedosporium apiospermum IHEM 14464 infected in immunosuppressed OF1 mouse assessed as reduction in brain fungal burden at 40 mg/kg, po BID administered 24 hrs postinfection for 10 days measured after 20 days; set-up: dose 40 mg/kg

In the case of `CC[C@@H]([C@H](C)O)n1ncn(-c2ccc(N3CCN(c4ccc(OC[C@@H]5CO[C@@](Cn6cncn6)(c6ccc(F)cc6F)C5)cc4)CC3)cc2)c1=O` [POSACONAZOLE], the Activity [1] is reported as “inactive”, the Activity [2] is reported as “Active” and the Activity [3] is reported as “Active”. The Activity [4] was “Active”, the Activity [5] was “Active” and the Activity [6] was “Active”. The Activity [7] was “Active”, the Activity [8] was “Active” and the Activity [9] was “Active”. For the same compound, the Activity [10] was “inactive”, the Activity [11] was “Active” and the Activity [12] was “Active”. For the same compound, the Activity [13] was “Active”.
